Experimental findings from ChEMBL document CHEMBL1817564, “Recognition of HIV TAR RNA by triazole linked neomycin dimers” (Bioorg Med Chem Lett, 2011) are described below.

Calls of active or inactive are those of the source. The rule behind the calls is not given here.

In experiment [1] the test system is Nucleic Acid. The experiment in a line: Binding affinity to HIV1 TAR RNA assessed as melting temperature at HIV1 TAR RNA to compound ratio of 1 at pH 6.8 by UV thermal denaturation assay. It is filed as nucleic-acid assay. Conditions: Human immunodeficiency virus 1. The essentials: (§1)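 UV melting of HIV-1 TAR RNA (1 µM/strand) with ligand at 1 µM (ratio 1) in 100 mM KCl, 10 mM SC, 0.5 mM EDTA, pH 6.8. Tm taken from first-derivative plots of absorbance versus temperature; ΔTm is relative to RNA alone.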

The subject of experiment [2] is Nucleic Acid. The experiment can be described thus: Binding affinity to HIV1 TAR RNA assessed as change in melting temperature at HIV1 TAR RNA to compound ratio of 1 at pH 6.8 by UV thermal denaturation assay. Conditions: Human immunodeficiency virus 1. It is filed as nucleic-acid assay. The essentials: as §1
The subject of experiment [3] is Nucleic Acid. The experiment in a line: Inhibition of HIV1 TAR RNA. The format is nucleic-acid assay, Human immunodeficiency virus 1.
Experiment [4] relates to Nucleic Acid. The experiment can be described thus: Binding affinity to HIV1 TAR RNA assessed as change in melting temperature at compound to TAR RNA ratio of 4 at pH 6.8 by UV thermal denaturation assay. The format is nucleic-acid assay. The settings on record: Human immunodeficiency virus 1.
The test system of experiment [5] is Nucleic Acid. The experiment in a line: Binding affinity to HIV1 TAR RNA assessed as change in melting temperature at compound to TAR RNA ratio of 2 at pH 6.8 by UV thermal denaturation assay. Conditions: Human immunodeficiency virus 1. It is filed as nucleic-acid assay. The essentials:
(§2)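 TAR RNA UV thermal denaturation in 100 mM KCl, 10 mM SC, 0.5 mM EDTA, pH 6.8, with dimer:RNA at 2:1. Tm taken from first-derivative plots.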

For experiment [6], the system named is Nucleic Acid. The experiment in a line: Binding affinity to HIV1 TAR RNA assessed as melting temperature at compound to TAR RNA ratio of 4 at pH 6.8 by UV thermal denaturation assay. The format is nucleic-acid assay. The settings on record: Human immunodeficiency virus 1.
Experiment [7] has as its system Nucleic Acid. The experiment in a line: Binding affinity to HIV1 TAR RNA assessed as melting temperature at compound to TAR RNA ratio of 2 at pH 6.8 by UV thermal denaturation assay. The format is nucleic-acid assay. Conditions: Human immunodeficiency virus 1. The essentials: as §2
Experiment [8] concerns Nucleic Acid. The experiment in a line: Binding affinity to HIV1 TAR RNA at […] up to 3 by CD Spectroscopy. It is filed as nucleic-acid assay. The settings on record: Human immunodeficiency virus 1. The method in brief: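 CD titration of HIV TAR RNA with incremental additions of neomycin dimer, covering drug/duplex ratio (rdd) 0 to 3. Read-out is molar ellipticity.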

As a reminder, the Tm is the temperature at the midpoint of the melting transition. A word on the ΔTm: it is the shift of the melting midpoint relative to a reference. On to `NC[C@@H]1O[C@H](O[C@H]2[C@@H](O)[C@H](O[C@@H]3[C@@H](O)[C@H](N)C[C@H](N)[C@H]3O[C@H]3O[C@H](CN)[C@@H](O)[C@H](O)[C@H]3N)O[C@@H]2Cn2cc(Cc3ccc(Cc4cn(C[C@H]5O[C@@H](O[C@@H]6[C@@H](O)[C@H](N)C[C@H](N)[C@H]6O[C@H]6O[C@H](CN)[C@@H](O)[C@H](O)[C@H]6N)[C@H](O)[C@@H]5O[C@H]5O[C@@H](CN)[C@@H](O)[C@H](O)[C@H]5N)nn4)cc3)nn2)[C@H](N)[C@@H](O)[C@@H]1O`, for which, in the experiment with Nucleic Acid [1], the midpoint of thermal melting (Tm) worked out at 78.5 °C. Besides, the shift in melting temperature (ΔTm) with Nucleic Acid [2] came out at 9.6 °C.

For `C/C(CCc1cn(C[C@H]2O[C@@H](O[C@@H]3[C@@H](O)[C@H](N)C[C@H](N)[C@H]3O[C@H]3O[C@H](CN)[C@@H](O)[C@H](O)[C@H]3N)[C@H](O)[C@@H]2O[C@H]2O[C@@H](CN)[C@@H](O)[C@H](O)[C@H]2N)nn1)=C(/C)CCc1cn(C[C@H]2O[C@@H](O[C@@H]3[C@@H](O)[C@H](N)C[C@H](N)[C@H]3O[C@H]3O[C@H](CN)[C@@H](O)[C@H](O)[C@H]3N)[C@H](O)[C@@H]2O[C@H]2O[C@@H](CN)[C@@H](O)[C@H](O)[C@H]2N)nn1`, in the experiment with Nucleic Acid [1], the Tm came to 76.4 °C. Besides, in the experiment on Nucleic Acid [2], the ΔTm was determined as 7.6 °C.

Regarding `NC[C@@H]1O[C@H](O[C@H]2[C@@H](O)[C@H](O[C@@H]3[C@@H](O)[C@H](N)C[C@H](N)[C@H]3O[C@H]3O[C@H](CN)[C@@H](O)[C@H](O)[C@H]3N)O[C@@H]2Cn2cc(Cc3cccc(Cc4cn(C[C@H]5O[C@@H](O[C@@H]6[C@@H](O)[C@H](N)C[C@H](N)[C@H]6O[C@H]6O[C@H](CN)[C@@H](O)[C@H](O)[C@H]6N)[C@H](O)[C@@H]5O[C@H]5O[C@@H](CN)[C@@H](O)[C@H](O)[C@H]5N)nn4)c3)nn2)[C@H](N)[C@@H](O)[C@@H]1O`, the melting temperature (Tm) with Nucleic Acid [1] was 78.2 °C. In addition, the thermal shift (ΔTm) with Nucleic Acid [2] came out at 9.3 °C.

For `NC[C@@H]1O[C@H](O[C@H]2[C@@H](O)[C@H](O[C@@H]3[C@@H](O)[C@H](N)C[C@H](N)[C@H]3O[C@H]3O[C@H](CN)[C@@H](O)[C@H](O)[C@H]3N)O[C@@H]2Cn2cc(CCCCCCc3cn(C[C@H]4O[C@@H](O[C@@H]5[C@@H](O)[C@H](N)C[C@H](N)[C@H]5O[C@H]5O[C@H](CN)[C@@H](O)[C@H](O)[C@H]5N)[C@H](O)[C@@H]4O[C@H]4O[C@@H](CN)[C@@H](O)[C@H](O)[C@H]4N)nn3)nn2)[C@H](N)[C@@H](O)[C@@H]1O`, the Tm in the experiment on Nucleic Acid [1] was 74.9 °C. Also, in the experiment on Nucleic Acid [2], the ΔTm was 6.1 °C.

Regarding `NC[C@@H]1O[C@H](O[C@H]2[C@@H](O)[C@H](O[C@@H]3[C@@H](O)[C@H](N)C[C@H](N)[C@H]3O[C@H]3O[C@H](CN)[C@@H](O)[C@H](O)[C@H]3N)O[C@@H]2Cn2cc(COCCCCCCCCCCCCOCc3cn(C[C@H]4O[C@@H](O[C@@H]5[C@@H](O)[C@H](N)C[C@H](N)[C@H]5O[C@H]5O[C@H](CN)[C@@H](O)[C@H](O)[C@H]5N)[C@H](O)[C@@H]4O[C@H]4O[C@@H](CN)[C@@H](O)[C@H](O)[C@H]4N)nn3)nn2)[C@H](N)[C@@H](O)[C@@H]1O`, the Tm with Nucleic Acid [1] was 72.1 °C. The ΔTm in the experiment with Nucleic Acid [2] was determined as 3.3 °C.

What is called IC50 is the concentration that gives 50% inhibition. Higher therefore signals lower potency. What is called Kd is the constant that tells how readily two partners part at equilibrium. Read a low Kd as higher affinity. Consider `NC[C@@H]1O[C@H](O[C@H]2[C@@H](O)[C@H](O[C@@H]3[C@@H](O)[C@H](N)C[C@H](N)[C@H]3O[C@H]3O[C@H](CN)[C@@H](O)[C@H](O)[C@H]3N)O[C@@H]2CO)[C@H](N)[C@@H](O)[C@@H]1O` [FRAMYCETIN], for which, in the experiment with Nucleic Acid [1], the Tm worked out at 69.1 °C. Moreover, in the experiment on Nucleic Acid [3], the IC50 was 417 nM and the Kd was below 1000 nM. Also, the shift in melting temperature (ΔTm) in the experiment with Nucleic Acid [2] was 0.2 °C.

For the compound `NC[C@@H]1O[C@H](O[C@H]2[C@@H](O)[C@H](O[C@@H]3[C@@H](O)[C@H](N)C[C@H](N)[C@H]3O[C@H]3O[C@H](CN)[C@@H](O)[C@H](O)[C@H]3N)O[C@@H]2Cn2cc(CCCc3cn(C[C@H]4O[C@@H](O[C@@H]5[C@@H](O)[C@H](N)C[C@H](N)[C@H]5O[C@H]5O[C@H](CN)[C@@H](O)[C@H](O)[C@H]5N)[C@H](O)[C@@H]4O[C@H]4O[C@@H](CN)[C@@H](O)[C@H](O)[C@H]4N)nn3)nn2)[C@H](N)[C@@H](O)[C@@H]1O`, the ΔTm was 12.4 °C in the experiment with Nucleic Acid [4], 11.5 °C in the experiment with Nucleic Acid [5] and 9.3 °C with Nucleic Acid [2]. Besides, the melting temperature (Tm) stood at 78.2 °C in the experiment with Nucleic Acid [1], 81.3 °C in the experiment on Nucleic Acid [6] and 80.4 °C in the experiment on Nucleic Acid [7].

Regarding `NC[C@@H]1O[C@H](O[C@H]2[C@@H](O)[C@H](O[C@@H]3[C@@H](O)[C@H](N)C[C@H](N)[C@H]3O[C@H]3O[C@H](CN)[C@@H](O)[C@H](O)[C@H]3N)O[C@@H]2Cn2cc(COCCCCCCCCOCc3cn(C[C@H]4O[C@@H](O[C@@H]5[C@@H](O)[C@H](N)C[C@H](N)[C@H]5O[C@H]5O[C@H](CN)[C@@H](O)[C@H](O)[C@H]5N)[C@H](O)[C@@H]4O[C@H]4O[C@@H](CN)[C@@H](O)[C@H](O)[C@H]4N)nn3)nn2)[C@H](N)[C@@H](O)[C@@H]1O`, the Tm in the experiment with Nucleic Acid [1] was determined as 74.3 °C. In the experiment on Nucleic Acid [2], the shift in melting temperature (ΔTm) amounted to 5.4 °C.

In the case of `NC[C@@H]1O[C@H](O[C@H]2[C@@H](O)[C@H](O[C@@H]3[C@@H](O)[C@H](N)C[C@H](N)[C@H]3O[C@H]3O[C@H](CN)[C@@H](O)[C@H](O)[C@H]3N)O[C@@H]2Cn2cc(COCc3cn(C[C@H]4O[C@@H](O[C@@H]5[C@@H](O)[C@H](N)C[C@H](N)[C@H]5O[C@H]5O[C@H](CN)[C@@H](O)[C@H](O)[C@H]5N)[C@H](O)[C@@H]4O[C@H]4O[C@@H](CN)[C@@H](O)[C@H](O)[C@H]4N)nn3)nn2)[C@H](N)[C@@H](O)[C@@H]1O`, in the experiment with Nucleic Acid [1], the melting temperature (Tm) was determined as 79.1 °C. For the same compound, the outcome in the experiment on Nucleic Acid [8] was Active. Besides, the ΔTm in the experiment with Nucleic Acid [2] amounted to 10.2 °C.

As to `NC[C@@H]1O[C@H](O[C@H]2[C@@H](O)[C@H](O[C@@H]3[C@@H](O)[C@H](N)C[C@H](N)[C@H]3O[C@H]3O[C@H](CN)[C@@H](O)[C@H](O)[C@H]3N)O[C@@H]2Cn2cc(CCCCc3cn(C[C@H]4O[C@@H](O[C@@H]5[C@@H](O)[C@H](N)C[C@H](N)[C@H]5O[C@H]5O[C@H](CN)[C@@H](O)[C@H](O)[C@H]5N)[C@H](O)[C@@H]4O[C@H]4O[C@@H](CN)[C@@H](O)[C@H](O)[C@H]4N)nn3)nn2)[C@H](N)[C@@H](O)[C@@H]1O`, the Tm in the experiment with Nucleic Acid [1] stood at 77.1 °C. Also, the thermal shift (ΔTm) with Nucleic Acid [2] came out at 8.2 °C.
